Experiments:
Rattus norvegicus [1] = test: Neurotoxicity in rat assessed as neurological deficit at 250 mg/kg, po after 2 hrs; assay type: toxicity, organism-based; set-up: dose 250 mg/kg, route oral; conditions: in vivo
Summary of the method: (§1)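 Rats given the compound, suspended in 0.5% methylcellulose, by the stated route and dose. Neurological deficit was recorded at the listed times as ataxia and loss of placing response and muscle tone. Reported as number of rats showing toxicity/number tested.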

Mus musculus [2] = test: Neurotoxicity in mouse assessed as inability to maintain equilibrium on rotarod at 130 mg/kg, ip after 2 hrs using rotarod test; assay type: toxicity, organism-based; set-up: dose 130 mg/kg, route intraperitoneal; conditions: in vivo
Summary of the method: (§2)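 Drug given ip to mice as a suspension in 0.5% methylcellulose. At the stated time after dosing, each mouse was placed on a 1 inch knurled rod turning at 6 rpm. Neurotoxicity = inability to stay balanced at least 1 min in each of three trials. Scored as animals toxic/animals tested in small groups.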

Rattus norvegicus [3] = test: Neurotoxicity in rat assessed as neurological deficit at 250 mg/kg, po after 0.5 hrs; assay type: toxicity, organism-based; set-up: dose 250 mg/kg, route oral; conditions: in vivo; summary of the method: as §1
Rattus norvegicus [4] = test: Neurotoxicity in rat assessed as neurological deficit at 500 mg/kg, po after 1 hr; assay type: toxicity, organism-based; set-up: dose 500 mg/kg, route oral; conditions: in vivo; summary of the method: as §1
Rattus norvegicus [5] = test: Neurotoxicity in rat assessed as neurological deficit at 62.5 mg/kg, po after 2 hrs; assay type: toxicity, organism-based; set-up: dose 62.5 mg/kg, route oral; conditions: in vivo
Summary of the method: (§3)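 Rats dosed orally with test agent suspended in 0.5% methylcellulose and observed for up to 24 h (time-to-peak-effect design). Neurological deficit was scored as ataxia with loss of placing response and muscle tone. Two rats per dose per time point; results given as number toxic/number tested.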

Rattus norvegicus [6] = test: Neurotoxicity in rat assessed as neurological deficit at 30 mg/kg, po after 0.25 hrs […]; assay type: toxicity, organism-based; set-up: dose 30 mg/kg, route oral; conditions: in vivo; summary of the method: as §1
Rattus norvegicus [7] = test: Neurotoxicity in rat assessed as neurological deficit at 62.5 mg/kg, po after 0.5 hrs; assay type: toxicity, organism-based; set-up: dose 62.5 mg/kg, route oral; conditions: in vivo; summary of the method: as §3
Rattus norvegicus [8] = test: Neurotoxicity in rat assessed as neurological deficit at 125 mg/kg, po after 2 hrs; assay type: toxicity, organism-based; set-up: dose 125 mg/kg, route oral; conditions: in vivo; summary of the method: as §1
Rattus norvegicus [9] = test: Neurotoxicity in rat assessed as neurological deficit at 250 mg/kg, po after 8 hrs; assay type: toxicity, organism-based; set-up: dose 250 mg/kg, route oral; conditions: in vivo; summary of the method: as §1
Rattus norvegicus [10] = test: Neurotoxicity in rat assessed as neurological deficit at 125 mg/kg, po after 8 hrs; assay type: toxicity, organism-based; set-up: dose 125 mg/kg, route oral; conditions: in vivo; summary of the method: as §1
Rattus norvegicus [11] = test: Neurotoxicity in rat assessed as neurological deficit at 500 mg/kg, po after 8 hrs; assay type: toxicity, organism-based; set-up: dose 500 mg/kg, route oral; conditions: in vivo; summary of the method: as §3
Rattus norvegicus [12] = test: Neurotoxicity in rat assessed as neurological deficit at 500 mg/kg, po after 4 hrs; assay type: toxicity, organism-based; set-up: dose 500 mg/kg, route oral; conditions: in vivo; summary of the method: as §3
Rattus norvegicus [13] = species on record: Rattus norvegicus; test: Protective index, ratio of TD50 for neurotoxicity in rat to ED50 for inhibition of maximal electroshock-induced seizures in rat; assay type: functional
Rattus norvegicus [14] = test: Neurotoxicity in rat assessed as neurological deficit at 30 mg/kg, po after 1 hr […]; assay type: toxicity, organism-based; set-up: dose 30 mg/kg, route oral; conditions: in vivo; summary of the method: as §1
Rattus norvegicus [15] = test: Anticonvulsant activity in po dosed rat assessed as protection against maximal electric shock-induced seizures; assay type: functional
Rattus norvegicus [16] = test: Neurotoxicity in rat assessed as neurological deficit at 125 mg/kg, po after 24 hrs; assay type: toxicity, organism-based; set-up: dose 125 mg/kg, route oral; conditions: in vivo; summary of the method: as §1
Rattus norvegicus [17] = test: Neurotoxicity in rat assessed as neurological deficit at 125 mg/kg, po after 1 hr; assay type: toxicity, organism-based; set-up: dose 125 mg/kg, route oral; conditions: in vivo; summary of the method: as §1
Rattus norvegicus [18] = test: Neurotoxicity in rat assessed as neurological deficit at 250 mg/kg, po after 24 hrs; assay type: toxicity, organism-based; set-up: dose 250 mg/kg, route oral; conditions: in vivo; summary of the method: as §1
Rattus norvegicus [19] = test: Neurotoxicity in rat assessed as neurological deficit at 125 mg/kg, po after 6 hrs; assay type: toxicity, organism-based; set-up: dose 125 mg/kg, route oral; conditions: in vivo; summary of the method: as §1
Rattus norvegicus [20] = test: Neurotoxicity in rat assessed as neurological deficit at 30 mg/kg, po after 0.5 hrs […]; assay type: toxicity, organism-based; set-up: dose 30 mg/kg, route oral; conditions: in vivo; summary of the method: as §1
Rattus norvegicus [21] = test: Neurotoxicity in rat assessed as neurological deficit at 62.5 mg/kg, po after 8 hrs; assay type: toxicity, organism-based; set-up: dose 62.5 mg/kg, route oral; conditions: in vivo; summary of the method: as §3
Rattus norvegicus [22] = test: Neurotoxicity in rat assessed as neurological deficit at 250 mg/kg, po after 0.25 hrs; assay type: toxicity, organism-based; set-up: dose 250 mg/kg, route oral; conditions: in vivo; summary of the method: as §1
Rattus norvegicus [23] = test: Neurotoxicity in rat assessed as neurological deficit at 62.5 mg/kg, po after 0.25 hrs; assay type: toxicity, organism-based; set-up: dose 62.5 mg/kg, route oral; conditions: in vivo; summary of the method: as §3
Rattus norvegicus [24] = test: Neurotoxicity in rat assessed as neurological deficit at 250 mg/kg, po after 6 hrs; assay type: toxicity, organism-based; set-up: dose 250 mg/kg, route oral; conditions: in vivo; summary of the method: as §1
Rattus norvegicus [25] = test: Neurotoxicity in rat assessed as neurological deficit at 62.5 mg/kg, po after 4 hrs; assay type: toxicity, organism-based; set-up: dose 62.5 mg/kg, route oral; conditions: in vivo; summary of the method: as §3
Rattus norvegicus [26] = test: Neurotoxicity in rat assessed as neurological deficit at 125 mg/kg, po after 0.25 hrs; assay type: toxicity, organism-based; set-up: dose 125 mg/kg, route oral; conditions: in vivo; summary of the method: as §1
Mus musculus [27] = test: Neurotoxicity in mouse assessed as inability to maintain equilibrium on rotarod at 100 mg/kg, ip after 4 hrs by rotarod test; assay type: toxicity, organism-based; set-up: dose 100 mg/kg, route intraperitoneal; conditions: in vivo; summary of the method: as §2

## Cc1cccc(C)c1OCC(=O)NC1CCCCC1O.Cl (racemic; 1)
Rattus norvegicus [1]
  Activity: Non-toxic
Mus musculus [2]
  Activity: Non-toxic
Rattus norvegicus [3]
  Activity: Non-toxic
Rattus norvegicus [4]
  Activity: Non-toxic
Rattus norvegicus [5]
  Activity: Non-toxic
Rattus norvegicus [6]
  Activity: Non-toxic
Rattus norvegicus [7]
  Activity: Non-toxic
Rattus norvegicus [8]
  Activity: Non-toxic
Rattus norvegicus [9]
  Activity: Non-toxic
Rattus norvegicus [10]
  Activity: Non-toxic
Rattus norvegicus [11]
  Activity: Non-toxic
Rattus norvegicus [12]
  Activity: Non-toxic
Rattus norvegicus [13]
  Ratio TD50/ED50: >21.218
Rattus norvegicus [14]
  Activity: Non-toxic
Rattus norvegicus [15]
  ED50: 23.6 mg/kg
Rattus norvegicus [16]
  Activity: Non-toxic
Rattus norvegicus [17]
  Activity: Non-toxic
Rattus norvegicus [18]
  Activity: Non-toxic
Rattus norvegicus [19]
  Activity: Non-toxic
Rattus norvegicus [20]
  Activity: Non-toxic
Rattus norvegicus [21]
  Activity: Non-toxic
Rattus norvegicus [22]
  Activity: Non-toxic
Rattus norvegicus [23]
  Activity: Non-toxic
Rattus norvegicus [24]
  Activity: Non-toxic
Rattus norvegicus [25]
  Activity: Non-toxic
Rattus norvegicus [26]
  Activity: Non-toxic
Mus musculus [27]
  Activity: Non-toxic

Source: ChEMBL document CHEMBL1921792, “Synthesis and anticonvulsant activity of trans- and cis-2-(2,6-dimethylphenoxy)-N-(2- or 4-hydroxycyclohexyl)acetamides and their amine analogs” (Bioorg Med Chem, 2011)
